ChEMBL document CHEMBL4689842, “EUbOPEN Chemogenomics Library wave 1” (2021)
“And” between values parts separate entries of the source, which are not always exact repeats. Equal values may be shown once.

Legend:
Format in all cases: toxicity, cell-based
[1] = system: U2OS; assay: Multiplex assay against U2OS; settings: human, 24 h, 10 µM, compound concentration 10 uM
Procedure, shortened: (§1)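 Live cells carried four stains from seeding: Hoechst33342, BioTracker Green Microtubule Cytoskeleton Dye, MitoTracker Red and Annexin V Alexa Fluor 680. They were imaged on a CQ1 microscope at 37°C and 5% CO2 after compound addition. Using CellPathfinder machine-learning gating, cells were split into Hoechst high-intensity objects or normal cells, normal cells into healthy, pyknosed or fragmented nuclei, and pyknosed cells into mitotic or apoptotic; tubulin, mitochondrial-mass and membrane-permeability phenotypes are per cents of healthy-nucleus cells.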

[2] = system: Fibroblast; assay: Incucyte cell viability with human fibroblast; settings: 10 µM, compound concentration 10 uM; note: filed as whole numbers so only -1 and 0 and 1 occur
[3] = system: HEK-293T; assay: Incucyte cell viability with HEK293T; settings: human, 10 µM, compound concentration 10 uM; note: filed as whole numbers so only -1 and 0 and 1 occur
[4] = system: U2OS; assay: Incucyte cell viability with U2OS; settings: human, 10 µM, compound concentration 10 uM; note: filed as whole numbers so only -1 and 0 and 1 occur
[5] = system: Fibroblast; assay: Multiplex assay against human fibroblast; settings: 10 µM, compound concentration 10 uM; procedure, shortened: as §1
[6] = 0 h, replicate number 1, timepoint 0 hours
[7] = 6 h, replicate number 1, timepoint 6 hours
[8] = 12 h, replicate number 1, timepoint 12 hours
[9] = 18 h, replicate number 1, timepoint 18 hours
[10] = 24 h, replicate number 1, timepoint 24 hours

COc1ccccc1-c1cc(Nc2cccc(CS(N)(=O)=O)c2)ncn1
Population Normal (%) ([1]; replicate 1): 96% and 97% | Population Tubulin-Different-Phenotype (%) ([1]; replicate 1): 22% | Total Cell Count ([1]; replicate 1): 230 and 545 | Population Apoptotic (%) ([1]; replicate 2): 62% and 50% | Population Healthy Nuclei (%) ([1]; replicate 2): 63% and 91% | Population Mitochondria Different-Phenotype (%) ([1]; replicate 2): 33% and 31% | Population Mitotic Cells (%) ([1]; replicate 2): 37% and 50% | Population Normal (%) ([1]; replicate 2): 78% and 93% | Population Tubulin-Different-Phenotype (%) ([1]; replicate 2): 23% and 33% | Total Cell Count ([1]; replicate 2): 157 and 384 | Growth Rate [2, 6]: 0 | Growth Rate [2, 7]: 0 | Growth Rate ([2]; 6 h, replicate number 2, timepoint 6 hours): 1 | Growth Rate [2, 8]: 0 | Growth Rate [2, 9]: 0 | Growth Rate [2, 10]: 0 | Growth Rate [3, 6]: 0 | Growth Rate [3, 7]: 0 | Growth Rate [3, 8]: 0 | Growth Rate [3, 9]: 0 | Growth Rate [3, 10]: 0 | Growth Rate [4, 6]: 0 | Growth Rate [4, 7]: 0 | Growth Rate [4, 8]: 0 | Growth Rate [4, 9]: 0 | Growth Rate [4, 10]: 0 | Population Apoptotic (%) ([5]; 12 h, replicate 1): 70% and 60% | Population Fragmented Nuclei (%) ([5]; 12 h, replicate 1): 24% and 28% | Population Healthy Nuclei (%) ([5]; 12 h, replicate 1): 62% and 53% | Population Hoechst High Intensity Objects (%) ([5]; 12 h, replicate 1): 11% and 10% | Population Membrane Permeable-Phenotype (%) ([5]; 12 h, replicate 1): 9% | Population Mitochondria Different-Phenotype (%) ([5]; 12 h, replicate 1): 4% | Population Mitotic Cells (%) ([5]; 12 h, replicate 1): 29% and 39% | Population Normal (%) ([5]; 12 h, replicate 1): 88% and 89% | Population Pyknosed Nuclei (%) ([5]; 12 h, replicate 1): 13% and 17% | Total Cell Count ([5]; 12 h, replicate 1): 208 and 254 | Population Apoptotic (%) ([5]; 12 h, replicate 2): 50% and 75% | Population Fragmented Nuclei (%) ([5]; 12 h, replicate 2): 63% and 72% | Population Healthy Nuclei (%) ([5]; 12 h, replicate 2): 31% and 20% | Population Hoechst High Intensity Objects (%) ([5]; 12 h, replicate 2): 34% and 40% | Population Membrane Permeable-Phenotype (%) ([5]; 12 h, replicate 2): 16% and 10% | Population Mitochondria Different-Phenotype (%) ([5]; 12 h, replicate 2): 8% and 20% | Population Mitotic Cells (%) ([5]; 12 h, replicate 2): 50% and 25% | Population Normal (%) ([5]; 12 h, replicate 2): 65% and 59% | Population Pyknosed Nuclei (%) ([5]; 12 h, replicate 2): 5% and 8% | Population Tubulin-Different-Phenotype (%) ([5]; 12 h, replicate 2): 25% and 30% | Total Cell Count ([5]; 12 h, replicate 2): 58 and 84 | Population Apoptotic (%) ([5]; 24 h, replicate 1): 75% and 66% | Population Fragmented Nuclei (%) ([5]; 24 h, replicate 1): 25% and 23% | Population Healthy Nuclei (%) ([5]; 24 h, replicate 1): 60% and 57% | Population Hoechst High Intensity Objects (%) ([5]; 24 h, replicate 1): 14% and 10% | Population Membrane Permeable-Phenotype (%) ([5]; 24 h, replicate 1): 7% | Population Mitochondria Different-Phenotype (%) ([5]; 24 h, replicate 1): 4% and 11% | Population Mitotic Cells (%) ([5]; 24 h, replicate 1): 24% and 33% | Population Normal (%) ([5]; 24 h, replicate 1): 85% and 89% | Population Pyknosed Nuclei (%) ([5]; 24 h, replicate 1): 14% and 19% | Total Cell Count ([5]; 24 h, replicate 1): 267 and 188 | Population Apoptotic (%) ([5]; 24 h, replicate 2): 50% | Population Fragmented Nuclei (%) ([5]; 24 h, replicate 2): 54% and 70% | Population Healthy Nuclei (%) ([5]; 24 h, replicate 2): 40% and 26% | Population Hoechst High Intensity Objects (%) ([5]; 24 h, replicate 2): 30% and 28% | Population Membrane Permeable-Phenotype (%) ([5]; 24 h, replicate 2): 21% and 13% | Population Mitochondria Different-Phenotype (%) ([5]; 24 h, replicate 2): 0% | Population Mitotic Cells (%) ([5]; 24 h, replicate 2): 50% | Population Normal (%) ([5]; 24 h, replicate 2): 70% and 71% | Population Pyknosed Nuclei (%) ([5]; 24 h, replicate 2): 5% and 3% | Population Tubulin-Different-Phenotype (%) ([5]; 24 h, replicate 2): 28% and 26% | Total Cell Count ([5]; 24 h, replicate 2): 50 and 80
